Common to all, as to format: functional
The subject of assay [1] is Staphylococcus aureus. Put plainly: Antibacterial activity against methicillin-resistant Staphylococcus aureus Xen1 infected neutropenic CD1 mouse assessed as mortality at 100 mg/kg, po within 24 hrs. Particulars: Xen1, 24 h. In short, it runs like this: (§1)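 Female CD-1 mice (20–25 g) were made neutropenic with cyclophosphamide i.p. at 150 mg/kg 4 days and 100 mg/kg 1 day before infection. They were infected i.p. with a lethal dose of lux strain (2 × 10^7 to 5 × 10^8 CFU/mouse) suspended in 6% hog gastric mucin. A single s.c. or gavage dose was given 1 h later. Survivors were counted daily for 7 days, n=5/group.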

The test system of assay [2] is Staphylococcus aureus. Briefly: Reduction in bioluminescent methicillin-sensitive Staphylococcus aureus Xen29 in neutropenic CD1 mouse with peritonitis at 100 mg/kg, sc after 2 hrs relative to control. On the set-up: scale not given: the % may be the effect or the level left. Particulars: route subcutaneous. The method, boiled down: (§2)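 Neutropenia was induced with cyclophosphamide 150 mg/kg i.p. at day −4 and 100 mg/kg i.p. at day −1. Mice were then infected i.p. with Xen-29 (2 × 10^7 to 5 × 10^8 CFU) in 6% mucin (n = 5/group) and dosed once, s.c. or by gavage, at 1 h. Luminescence was imaged hourly under anesthesia, 0–5 h postdosing. Mean region-of-interest flux is given as percent reduction versus time-matched saline (10 ml/kg s.c.) controls.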

The test system of assay [3] is Staphylococcus aureus. Put plainly: Reduction in bioluminescent methicillin-sensitive Staphylococcus aureus Xen29 in immunocompetent CD1 mouse with peritonitis at 100 mg/kg, sc after 3 hrs relative to control. On the set-up: scale not given: the % may be the effect or the level left. Particulars: route subcutaneous. The method, boiled down: (§3)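 Peritonitis in healthy female CD-1 mice (n = 5/group): i.p. Xen-29 (2 × 10^7 to 5 × 10^8 CFU) in 6% mucin, then a single s.c. or gavage dose at 1 h. Controls got saline 10 ml/kg s.c. Mice were anesthetized hourly (pentobarbital 60 mg/kg i.p. or isoflurane) and imaged ventral side up for 1–5 min, to 5 h postdosing. Total flux (photons/s/cm2) over the infected region was averaged per group. Percent reduction is versus time-matched saline controls.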

The subject of assay [4] is Staphylococcus aureus. Put plainly: Protection against methicillin-susceptible Staphylococcus aureus Xen29 infection in nonneutropenic CD1 mouse at 100 mg/kg, po after 7 days. In short, it runs like this: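 Female CD-1 mice (20–25 g, n = 5/group) were given an i.p. lethal inoculum of lux-bearing MSSA Xen-29 (2 × 10^7 to 5 × 10^8 CFU/mouse) suspended in 6% hog gastric mucin. A single dose was given by gavage 1 h after inoculation. Survival was recorded daily for 7 days after inoculation.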

Assay [5] deals with Staphylococcus aureus. Briefly: Reduction in bioluminescent methicillin-sensitive Staphylococcus aureus Xen29 in neutropenic CD1 mouse with peritonitis at 100 mg/kg, sc after 5 hrs relative to control. Also on record: scale not given: the % may be the effect or the level left. Particulars: route subcutaneous. The method, boiled down: as §2
Assay [6] relates to Staphylococcus aureus. Briefly: Antimicrobial activity against bioluminescent methicillin-resistant Staphylococcus aureus Xen1. The method, boiled down:
(§4)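 MIC by broth microdilution following CLSI guidelines against bioluminescent lux-carrying strains (Xen-1 plasmid-borne lux, Xen-29 chromosomal lux), grown overnight in Mueller-Hinton broth at 37°C.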

Assay [7] has as its system Staphylococcus aureus. Briefly: Reduction in bioluminescent methicillin-sensitive Staphylococcus aureus Xen29 in immunocompetent CD1 mouse at 100 mg/kg, sc after 4 hrs relative to control. On the set-up: scale not given: the % may be the effect or the level left. Particulars: route subcutaneous. The method, boiled down:
as §3

In assay [8] the test system is Staphylococcus aureus. Put plainly: Reduction in bioluminescent methicillin-sensitive Staphylococcus aureus Xen29 in immunocompetent CD1 mouse with peritonitis at 100 mg/kg, sc after 5 hrs relative to control. Also on record: scale not given: the % may be the effect or the level left. Particulars: route subcutaneous. The method, boiled down:
as §3

Assay [9] has as its system Staphylococcus aureus. Briefly: Antibacterial activity against methicillin-susceptible Staphylococcus aureus Xen29 infected nonneutropenic CD1 mouse assessed as mouse survival at 50 mg/kg, sc after 7 days. Particulars: 168 h, route subcutaneous. The method, boiled down:
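Healthy female CD-1 mice (20–25 g) were infected i.p. with a lethal dose of lux strain (2 × 10^7 to 5 × 10^8 CFU/mouse) from an overnight Mueller-Hinton culture suspended in 6% hog gastric mucin. A single s.c. dose was given 1 h post-inoculation. Survival was recorded daily for 7 days, n=5/group.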

For assay [10], the system named is Staphylococcus aureus. Briefly: Antibacterial activity against methicillin-susceptible Staphylococcus aureus Xen29 infected neutropenic CD1 mouse assessed as mortality at 100 mg/kg, po within 24 hrs. Particulars: Xen29, 24 h. The method, boiled down:
as §1

Assay [11] relates to Staphylococcus aureus. Put plainly: Antimicrobial activity against bioluminescent methicillin-susceptible Staphylococcus aureus Xen29. In short, it runs like this: as §4
Assay [12] relates to Staphylococcus aureus. Briefly: Reduction in bioluminescent methicillin-sensitive Staphylococcus aureus Xen29 in neutropenic CD1 mouse with peritonitis at 100 mg/kg, sc after 4 hrs relative to control. Particulars: route subcutaneous. Also on record: scale not given: the % may be the effect or the level left. In short, it runs like this: as §2
The test system of assay [13] is Staphylococcus aureus. Briefly: Reduction in bioluminescent methicillin-sensitive Staphylococcus aureus Xen29 in immunocompetent CD1 mouse with peritonitis at 100 mg/kg, sc relative to control. Also on record: scale not given: the % may be the effect or the level left. Particulars: route subcutaneous. In short, it runs like this:
as §3

Assay [14] deals with Staphylococcus aureus. Put plainly: Reduction in bioluminescent methicillin-sensitive Staphylococcus aureus Xen29 in neutropenic CD1 mouse with peritonitis at 100 mg/kg, sc after 3 hrs relative to control. Also on record: scale not given: the % may be the effect or the level left. Particulars: route subcutaneous. In short, it runs like this:
as §2

Assay [15] relates to Staphylococcus aureus. Put plainly: Antibacterial activity against methicillin-resistant Staphylococcus aureus Xen1 infected neutropenic CD1 mouse assessed as mortality at 100 mg/kg, po after 4 days. In short, it runs like this:
as §1

Assay [16] has as its system Staphylococcus aureus. Put plainly: Reduction in bioluminescent methicillin-resistant Staphylococcus aureus Xen1 in neutropenic CD1 mouse with peritonitis at 100 mg/kg, po after 5 hrs relative to control. On the set-up: scale not given: the % may be the effect or the level left. In short, it runs like this: (§5)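 Cyclophosphamide-neutropenic female CD-1 mice (150 mg/kg i.p. day −4, 100 mg/kg day −1) were infected i.p. with a lethal inoculum in 6% mucin. A single s.c. or gavage dose was given 1 h later. Mice were anesthetized and imaged hourly to 5 h. Region-of-interest total flux (photons/s/cm2) was averaged over 5 mice. Percent reduction is relative to time-matched saline (10 ml/kg s.c.) controls.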

Assay [17] relates to Staphylococcus aureus. Put plainly: Reduction in bioluminescent methicillin-sensitive Staphylococcus aureus Xen29 in immunocompetent CD1 mouse with peritonitis at 100 mg/kg, po after 5 hrs relative to control. On the set-up: scale not given: the % may be the effect or the level left. The method, boiled down: as §3
For assay [18], the system named is Staphylococcus aureus. Briefly: Reduction in bioluminescent methicillin-resistant Staphylococcus aureus Xen1 in neutropenic CD1 mouse with peritonitis at 100 mg/kg, po after 3 hrs relative to control. On the set-up: scale not given: the % may be the effect or the level left. In short, it runs like this:
as §5

Assay [19] has as its system Staphylococcus aureus. Put plainly: Reduction in bioluminescent methicillin-sensitive Staphylococcus aureus Xen29 in neutropenic CD1 mouse with peritonitis at 100 mg/kg, po after 5 hrs relative to control. Also on record: scale not given: the % may be the effect or the level left. The method, boiled down:
as §2

The test system of assay [20] is Staphylococcus aureus. Briefly: Antibacterial activity against methicillin-susceptible Staphylococcus aureus Xen29 infected neutropenic CD1 mouse assessed as mortality at 100 mg/kg, po after 4 days. In short, it runs like this: as §1
The test system of assay [21] is Staphylococcus aureus. Put plainly: Reduction in bioluminescent methicillin-sensitive Staphylococcus aureus Xen29 in immunocompetent CD1 mouse with peritonitis at 100 mg/kg, po after 4 hrs relative to control. On the set-up: scale not given: the % may be the effect or the level left. In short, it runs like this: as §3
Assay [22] concerns Staphylococcus aureus. Put plainly: Reduction in bioluminescent methicillin-sensitive Staphylococcus aureus Xen29 in neutropenic CD1 mouse with peritonitis at 100 mg/kg, po after 4 hrs relative to control. On the set-up: scale not given: the % may be the effect or the level left. In short, it runs like this:
as §2

Assay [23] relates to Staphylococcus aureus. Briefly: Reduction in bioluminescent methicillin-resistant Staphylococcus aureus Xen1 in neutropenic CD1 mouse with peritonitis at 100 mg/kg, po after 2 hrs relative to control. Also on record: scale not given: the % may be the effect or the level left. In short, it runs like this: as §5
Assay [24] has as its system Staphylococcus aureus. Briefly: Reduction in bioluminescent methicillin-sensitive Staphylococcus aureus Xen29 in neutropenic CD1 mouse with peritonitis at 100 mg/kg, po after 3 hrs relative to control. Also on record: scale not given: the % may be the effect or the level left. The method, boiled down: as §2
Assay [25] has as its system Staphylococcus aureus. Briefly: Reduction in bioluminescent methicillin-sensitive Staphylococcus aureus Xen29 in immunocompetent CD1 mouse with peritonitis at 100 mg/kg, po after 3 hrs relative to control. On the set-up: scale not given: the % may be the effect or the level left. In short, it runs like this: as §3

In brackets after ≈: the same amount, converted by molar mass.

One may read the MIC as the lowest concentration that inhibits growth of the organism. Turning to `CCOc1ccc2ccccc2c1C(=O)N[C@@H]1C(=O)N2[C@@H]1SC(C)(C)[C@@H]2C(=O)O` [NAFCILLIN], the survival at 100 mg/kg in the assay with Staphylococcus aureus [1] and in the assay on Staphylococcus aureus [10] was 100% in each case. Besides, the Activity in the assay with Staphylococcus aureus [2] was 84%; in the assay on Staphylococcus aureus [3] it was 93%; in the assay with Staphylococcus aureus [4], 100%; in the assay on Staphylococcus aureus [5] it was 99.2%; in the assay on Staphylococcus aureus [7], 96%; with Staphylococcus aureus [8], 98%. Also, the Activity in the assay on Staphylococcus aureus [12] came to 98.3%; in the assay on Staphylococcus aureus [13] it was 82%; in the assay on Staphylococcus aureus [14], 95.6%. Also, the MIC against Staphylococcus aureus [6] came to 64 µg/mL (≈ 154 µM); with Staphylococcus aureus [11], 0.5 µg/mL (≈ 1.21 µM). In addition, the survival at 50 mg/kg in the assay on Staphylococcus aureus [9] worked out at 100%.
With `CC(=O)NC[C@H]1CN(c2ccc(N3CCOCC3)c(F)c2)C(=O)O1` [LINEZOLID], the survival at 100 mg/kg in the assay with Staphylococcus aureus [1] and in the assay on Staphylococcus aureus [10] was 100% each time. Further, the Activity in the assay on Staphylococcus aureus [15] was 100%; in the assay with Staphylococcus aureus [16] it was 99.2%; in the assay with Staphylococcus aureus [17] it was 90%; with Staphylococcus aureus [18], 98%; in the assay on Staphylococcus aureus [19], 96.6%; in the assay on Staphylococcus aureus [20], 100%. Moreover, the Activity in the assay with Staphylococcus aureus [21] is given as 85%; with Staphylococcus aureus [22], 89%; in the assay with Staphylococcus aureus [23] it was 91%; with Staphylococcus aureus [24] it was 68%; in the assay with Staphylococcus aureus [25], 59%. The MIC in the assay on Staphylococcus aureus [6] came out at 0.5 µg/mL (≈ 1.48 µM); against Staphylococcus aureus [11], 1 µg/mL (≈ 2.96 µM).

These data come from ChEMBL document CHEMBL1144463, “Rapid bactericidal activity of daptomycin against methicillin-resistant and methicillin-susceptible Staphylococcus aureus peritonitis in mice as measured with bioluminescent bacteria” (2007).
